In ChEMBL document CHEMBL1821569, “Synthesis of novel 1,2,5-trisubstituted benzimidazoles as potential antitumor agents” (2011):

Legend:
Type in all cases: functional
RXF 393 = test: Antitumor activity against human RXF393 cells after 48 hrs by SRB assay; details: RXF 393, 48 h
Procedure, shortened: (§1)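 NCI 60-cell-line secondary screen. Cells were exposed continuously to drug for 48 h at five concentration levels (100, 10, 1.0, 0.1 and 0.01). Growth was estimated by sulforhodamine B protein staining. GI50 is the concentration giving a 50% reduction in net protein increase versus untreated control cells over the incubation. TGI (total growth inhibition) and LC50 (50% cell kill) were also derived.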

UACC-257 = test: Antitumor activity against human UACC257 cells after 48 hrs by SRB assay; details: UACC-257, 48 h
Procedure, shortened: (§2)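 NCI 60-cell-line secondary screen. Continuous 48 h exposure at five concentration levels. Cell growth estimated by sulforhodamine B protein staining. GI50 taken as the concentration giving 50% reduction in net protein increase relative to untreated control cells over the incubation. TGI (total growth inhibition) and LC50 (50% cell kill) were also derived.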

BT-549 = test: Antitumor activity against human BT549 cells after 48 hrs by SRB assay; details: BT-549, 48 h; procedure, shortened: as §1
UO-31 = test: Antitumor activity against human UO31 cells after 48 hrs by SRB assay; details: UO-31, 48 h; procedure, shortened: as §2
SK-MEL-2 = test: Antitumor activity against human SK-MEL-2 cells after 48 hrs by SRB assay; details: SK-MEL-2, 48 h; procedure, shortened: as §1
HCC 2998 = test: Antitumor activity against human HCC2998 cells after 48 hrs by SRB assay; details: HCC 2998, 48 h, read-out: LC50 (the source's name)
Procedure, shortened: (§3)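 NCI 60-cell-line secondary screen: continuous drug exposure for 48 h at five concentration levels (100, 10, 1.0, 0.1 and 0.01). Cell growth was estimated by sulforhodamine B (SRB) protein staining. GI50 is the concentration giving a 50% reduction in net protein increase relative to untreated control cells during the incubation. TGI and LC50 were derived from the same data.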

SN12C = test: Antitumor activity against human SN12C cells after 48 hrs by SRB assay; procedure, shortened: as §1
LOX IMVI = test: Antitumor activity against human LOXIMVI cells after 48 hrs by SRB assay; procedure, shortened: as §1
A498 = test: Antitumor activity against human A498 cells after 48 hrs by SRB assay; details: A498, 48 h; procedure, shortened: as §1
SF-539 = test: Antitumor activity against human SF539 cells after 48 hrs by SRB assay; details: SF-539, 48 h; procedure, shortened: as §1
HCT-116 = test: Antitumor activity against human HCT116 cells after 48 hrs by SRB assay; details: HCT-116, 48 h; procedure, shortened: as §1
MDA-MB-435 = test: Antitumor activity against human MDA-MB-435 cells after 48 hrs by SRB assay; details: MDA-MB-435, 48 h; procedure, shortened: as §1
SF-268 = test: Antitumor activity against human SF268 cells after 48 hrs by SRB assay; details: SF-268, 48 h; procedure, shortened: as §1
OVCAR-4 = test: Antitumor activity against human OVCAR4 cells after 48 hrs by SRB assay; details: OVCAR-4, 48 h; procedure, shortened: as §1
SK-MEL-28 = test: Antitumor activity against human SK-MEL-28 cells after 48 hrs by SRB assay; details: SK-MEL-28, 48 h; procedure, shortened: as §1
COLO 205 = test: Antitumor activity against human COLO205 cells after 48 hrs by SRB assay; details: COLO 205, 48 h; procedure, shortened: as §1
HOP-62 = test: Antitumor activity against human HOP62 cells after 48 hrs by SRB assay; details: HOP-62, 48 h; procedure, shortened: as §1
OVCAR-3 = test: Antitumor activity against human OVCAR3 cells after 48 hrs by SRB assay; details: OVCAR-3, 48 h; procedure, shortened: as §1
SK-OV-3 = test: Antitumor activity against human SKOV3 cells after 48 hrs by SRB assay; details: SK-OV-3, 48 h; procedure, shortened: as §1
U-251 = test: Antitumor activity against human U251 cells after 48 hrs by SRB assay; details: U-251, 48 h; procedure, shortened: as §2
OVCAR-8 = test: Antitumor activity against human OVCAR8 cells after 48 hrs by SRB assay; details: OVCAR-8, 48 h; procedure, shortened: as §1
CCRF-CEM = test: Antitumor activity against human CCRF-CEM cells after 48 hrs by SRB assay; procedure, shortened: as §1
SNB-19 = test: Antitumor activity against human SNB19 cells after 48 hrs by SRB assay; details: SNB-19, 48 h; procedure, shortened: as §1
HL-60(TB) = test: Antitumor activity against human HL-60(TB) cells after 48 hrs by SRB assay; details: HL-60, 48 h; procedure, shortened: as §3
HT-29 = test: Antitumor activity against human HT-29 cells after 48 hrs by SRB assay; details: HT-29, 48 h; procedure, shortened: as §1
NCI-H23 = test: Antitumor activity against human NCI-H23 cells after 48 hrs by SRB assay; details: NCI-H23, 48 h; procedure, shortened: as §1
KM12 = test: Antitumor activity against human KM12 cells after 48 hrs by SRB assay; details: KM12, 48 h; procedure, shortened: as §1
SF-295 = test: Antitumor activity against human SF295 cells after 48 hrs by SRB assay; details: SF-295, 48 h; procedure, shortened: as §1
DU-145 = test: Antitumor activity against human DU145 cells after 48 hrs by SRB assay; details: DU-145, 48 h; procedure, shortened: as §1
[1] = read-out: LC50 (the source's name)

## COC(=O)c1ccc2c(c1)nc(-c1cc3ccccc3[nH]c1=O)n2-c1cc(C(C)(C)C)[nH]n1
RXF 393
  GI50: 2.16 µM
  TGI: 8.86 µM
RXF 393; [1]
  CC50: > 100 µM
UACC-257
  TGI: > 100 µM
UACC-257; [1]
  CC50: > 100 µM
BT-549
  GI50: 4.88 µM
  TGI: 66.2 µM
BT-549; [1]
  CC50: > 100 µM
UO-31
  GI50: 0.533 µM
  TGI: > 100 µM
UO-31; [1]
  CC50: > 100 µM
SK-MEL-2
  GI50: 2.25 µM
  TGI: > 100 µM
SK-MEL-2; [1]
  CC50: > 100 µM
HCC 2998
  CC50: > 100 µM
SN12C
  GI50: 5.61 µM
  TGI: > 100 µM
SN12C; [1]
  CC50: > 100 µM
LOX IMVI
  GI50: 1.24 µM
LOX IMVI; [1]
  CC50: > 100 µM
A498
  GI50: 13.6 µM
  TGI: 76.9 µM
A498; [1]
  CC50: > 100 µM
SF-539
  GI50: 4.12 µM
  TGI: > 100 µM
SF-539; [1]
  CC50: > 100 µM
HCT-116
  GI50: 1.74 µM
  LC50: > 100 µM
  TGI: > 100 µM
MDA-MB-435
  TGI: > 100 µM
MDA-MB-435; [1]
  CC50: > 100 µM
SF-268
  GI50: 2.13 µM
  TGI: 91.9 µM
SF-268; [1]
  CC50: > 100 µM
OVCAR-4
  TGI: > 100 µM
OVCAR-4; [1]
  CC50: > 100 µM
SK-MEL-28
  TGI: > 100 µM
SK-MEL-28; [1]
  CC50: > 100 µM
COLO 205
  TGI: > 100 µM
COLO 205; [1]
  CC50: > 100 µM
HOP-62
  GI50: 0.996 µM
  LC50 (concentration giving 50% cell kill): > 100 µM
  TGI: > 100 µM
OVCAR-3
  GI50: 6.27 µM
  TGI: > 100 µM
OVCAR-3; [1]
  CC50: > 100 µM
SK-OV-3
  GI50: 28.5 µM
  TGI: > 100 µM
SK-OV-3; [1]
  CC50: > 100 µM
U-251
  GI50: 0.652 µM
  TGI: > 100 µM
U-251; [1]
  CC50: > 100 µM
OVCAR-8
  GI50: 1.79 µM
  TGI: > 100 µM
OVCAR-8; [1]
  CC50: > 100 µM
CCRF-CEM
  GI50: 0.585 µM
  TGI: > 100 µM
CCRF-CEM; [1]
  CC50: > 100 µM
SNB-19
  GI50: 7.59 µM
  TGI: > 100 µM
SNB-19; [1]
  CC50: > 100 µM
HL-60(TB)
  GI50: 0.322 µM
  LC50: > 100 µM
HT-29
  GI50: 1.34 µM
  LC50 (50% cell kill): > 100 µM
  TGI: > 100 µM
NCI-H23
  GI50: 2.78 µM
  LC50 (50% cell kill): > 100 µM
  TGI: > 100 µM
KM12
  GI50: 1.29 µM
KM12; [1]
  CC50: > 100 µM
SF-295
  GI50: 1.23 µM
  TGI: 25.5 µM
SF-295; [1]
  CC50: > 100 µM
DU-145
  GI50: 2.37 µM
  TGI: > 100 µM
DU-145; [1]
  CC50: > 100 µM
